Hits are enriched below; roughly 4.8% of the tested compounds scored in any of these assays.
pPAFAH FP inh: inhibitors of human plasma PAF acetylhydrolase (pPAFAH). inhibition, % at 3.39 µM. recombinant pPAFAH, FP-rhodamine probe fluorescence polarization. 330,000 compounds, 1.5% hits. Q13093;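 active = inhibition above the mean inhibition across the screen plus 3 SD, cut at about 25% in these data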;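 note: inhibitors block binding of the rhodamine activity-based probe so polarization drops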
Target sequence (Q13093 whole entry, looked up): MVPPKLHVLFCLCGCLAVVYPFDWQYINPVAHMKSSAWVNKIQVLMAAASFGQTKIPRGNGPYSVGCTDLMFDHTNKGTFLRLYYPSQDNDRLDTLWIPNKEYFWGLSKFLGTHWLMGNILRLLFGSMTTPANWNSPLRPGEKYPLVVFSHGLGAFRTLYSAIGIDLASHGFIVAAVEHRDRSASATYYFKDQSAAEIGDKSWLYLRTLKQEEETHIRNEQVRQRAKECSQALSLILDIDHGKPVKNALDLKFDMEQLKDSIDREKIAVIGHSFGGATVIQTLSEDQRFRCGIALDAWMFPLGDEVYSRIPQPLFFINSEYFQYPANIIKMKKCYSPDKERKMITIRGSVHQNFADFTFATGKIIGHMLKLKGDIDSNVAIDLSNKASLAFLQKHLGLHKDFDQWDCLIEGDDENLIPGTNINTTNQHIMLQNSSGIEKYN
PAFAH2 FP inh: PAFAH2 (human) inhibition. recombinant PAFAH2, FP-rhodamine activity probe, fluorescence polarization. inhibition, % at 3.39 µM. 340,000 compounds, 0.99% hits. AID 492956. Q99487;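 active = inhibition above the mean over all tested compounds plus 3 SD, cut at about 30% in these data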;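 note: inhibitors block probe labeling of enzyme so polarization drops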
UCH37 DUB inh: inhibitors of human deubiquitinating enzyme UCH37; purified proteasome/UCH37, Ub-AMC cleavage fluorescence; 330,000 compounds, 0.33% hits; AID 588478; Q9Y5K5; inhibition, % (concentration not given with the values);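 active = mean inhibition over replicate wells above about 20%, limit read from the data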
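Reagent: Ub-AMC substrate; assay system: Proteasome-associated human UCH37 deubiquitinase; controls: no-proteasome and no-compound wells; read-out: % inhibition of Ub-AMC cleavage fluorescence; timing: 30 min preincubation with enzyme, 25 min cleavage at room temperature; signal: AMC fluorescence from Ub-AMC cleavage, excitation 355 nm, emission 460 nm; buffer or medium: Tris-HCl pH 7.4 plus ovalbumin, ATP-MgCl2, DTT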
NR3A LBD binder: modulates the human NR3A ligand-binding domain; NR3A LBD differential scanning fluorimetry, Tm shift; 0% = protein alone, 100% = glycine-bound protein; Tm shift relative to glycine control, % at 25 µM; 340,000 compounds, 2.5% hits; AID 1259313;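 active = melting temperature shift of at least 10% of the positive control shift, at one fixed dose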
PAFAH1B2 FP inh: PAFAH1B2 (human) inhibition. recombinant PAFAH1B2, FP-rhodamine activity probe, fluorescence polarization. inhibition, % at 3.39 µM. 340,000 compounds, 1.2% hits;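 active = inhibition above the mean of all tested compounds plus 3 SD, cut at about 24% in these data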
PAFAH1B3 inh: blocks human PAF acetylhydrolase 1B catalytic subunit 3; recombinant PAFAH1B3, FP-rhodamine probe, fluorescence polarization; 340,000 compounds, 0.28% hits; inhibition, % at 3.39 µM; Q15102;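 active = inhibition above the screen-wide average of all tested compounds plus 3 SD, cut at about 25% in these data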
PAFAH2 FP conf: confirmation of human PAFAH2 inhibitors; shares compounds with PAFAH2 FP inh; recombinant PAFAH2, FP-rhodamine activity probe, fluorescence polarization; inhibition, % at 3.39 µM; 2,300 compounds, 65% hits; AID 493030;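 active = mean inhibition over three repeats above a set limit taken from the earlier primary screen, cut at about 30% in these data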;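 note: inhibitor blocks binding of rhodamine activity probe so polarization falls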
Numbers stand for hits; n = inactive; x = no result shown.

SMILES	pPAFAH FP inh	PAFAH2 FP inh	UCH37 DUB inh	NR3A LBD binder	PAFAH1B2 FP inh	PAFAH1B3 inh	PAFAH2 FP conf
CC1=NN(c2ccc(C)cc2)C(=O)/C1=C/c1ccc(-c2cc([N+](=O)[O-])ccc2O)o1	x	34.4	n	n	n	n	n
COc1cc(C=NNC(N)=S)ccc1OC(=O)c1ccc(C)cc1	x	x	n	x	x	x	x
O=C(NN=Cc1ccc(O)cc1)c1cccc(C(F)(F)F)c1	x	x	n	x	x	x	x
COc1cccc(C(=O)O/N=C2\CCS(=O)(=O)c3sccc32)c1	n	70	x	n	n	n	37
N#Cc1cc(Cl)c(N2CCOCC2)cc1C#N	n	n	n	n	n	n	x
O=C1NN(c2ccccc2)C(=O)/C1=C/c1ccc(-c2ccc(C(=O)O)cc2)o1	n	31	n	n	n	n	n
Cc1ccc(C(=O)OCC(=O)NCc2ccco2)cc1C	n	59	x	n	n	n	34
O=C(NC1CCCCC1)C(c1ccncc1)N(CC1CCCO1)C(=O)C(F)(F)F (centres undefined)	n	41.5	n	n	n	n	n
CCN(CC)S(=O)(=O)c1ccc(/C=C/C(=O)OCC(=O)NCc2cccs2)cc1	n	93	n	n	n	n	80
CC(CC1CC2=C(CC1(C)C)C(C)(C)CCC2)=NNC(N)=S (centres undefined)	x	x	n	x	x	x	x
Cc1ccc(S(=O)(=O)NN=Cc2ccc(O)cc2O)cc1[N+](=O)[O-]	x	x	n	x	x	x	x
N#Cc1ccccc1NC(=O)Nc1ccc(Cl)cc1	n	n	n	n	n	n	x
CCOC(=O)NN=Cc1ccc(OC(=O)c2ccco2)cc1	x	x	n	x	x	x	x
CC(NC(=O)COC(=O)/C=C/c1cccc(F)c1)c1ccccc1 (centres undefined)	n	46	n	n	n	n	34
COc1ccc(NS(=O)(=O)c2cccc(NC(=O)c3ccc(S(=O)(=O)N4CCCCCC4)cc3)c2)cc1	n	n	n	n	n	n	x
Nc1nonc1-n1nnc(C(=O)NN=Cc2cccc(Cl)c2Cl)c1CN1CCCC1	x	x	n	x	x	x	x
CCC(=O)Nc1ccc(C(=O)OCC(=O)c2cccs2)cc1	n	33.8	n	n	n	n	32.1
O=C(CNC(=O)c1cccc(F)c1)NN=Cc1cccc([N+](=O)[O-])c1	x	x	n	x	x	x	x
CC(C)c1ccc(O)c(NC(=S)NC(=O)c2ccc3c(c2)OCO3)c1	n	30.3	n	n	n	n	n
O=C(O)c1ccc(NN=Cc2cc(Br)cs2)cc1	x	x	n	x	x	x	x
O=c1oc(-c2cccc(S(=O)(=O)N3CCOCC3)c2)nc2ccccc12	n	61	n	n	n	n	55
O=C(/C=C/c1ccccc1)OCCN=C1NS(=O)(=O)c2ccccc21	n	30.3	n	n	n	n	n
O=C(COC(=O)c1cc(Br)ccc1Cl)NC1CCCC1	n	34.1	n	n	n	n	30.3
O=C(OCCN=C1NS(=O)(=O)c2ccccc21)c1cccs1	n	37.9	n	n	n	n	n
O=C(COC(=O)c1ccc(=O)[nH]c1)Nc1cccc(S(=O)(=O)N2CCOCC2)c1	n	65.8	n	n	n	n	48.5
SMILES	pPAFAH FP inh	PAFAH2 FP inh	UCH37 DUB inh	NR3A LBD binder	PAFAH1B2 FP inh	PAFAH1B3 inh	PAFAH2 FP conf
C=CCOC(=O)c1cc(-c2ccc(/C=C3\C(=O)NC(=O)C(C#N)=C3C)o2)ccc1Cl	x	42.4	n	n	n	n	n
CCOC(=O)c1ccccc1NC(=O)COC(=O)c1ccccc1C(=O)N(C)c1ccccc1	n	n	n	n	n	n	x
CCSc1nnc(NC(=O)c2cc(-c3ccc(C)c(C)c3O)n[nH]2)s1	x	n	n	n	n	n	x
COc1ccc(/C=N/NC(=O)c2ccc3nc[nH]c3c2)cc1OC	n	n	x	n	n	n	x
O=C(COc1nsnc1N1CCOCC1)NN=Cc1ccccc1O	x	x	n	x	x	x	x
COc1ccc([C@@H]2CC=C(C(=O)O)[C@H](c3ccccc3F)N2S(=O)(=O)c2ccccc2C)cc1	n	n	n	n	n	n	x
O=C(NN=Cc1ccoc1)c1cc(O)cc(O)c1	x	x	n	x	x	x	x
Cc1cc(C)cc(SCc2noc(C(=O)NCC3CCCO3)c2C(=O)O)c1 (centres undefined)	n	36	n	n	n	n	n
O=C(COC(=O)C1CC2C=CC1C2)Nc1cccc(S(=O)(=O)N2CCCCCC2)c1 (centres undefined)	n	35.7	n	n	n	n	n
COc1cccc(C=NNC(=O)CN(C)S(=O)(=O)c2ccccc2)c1OC	x	x	n	x	x	x	x
